ChEMBL document CHEMBL5058577, “EUbOPEN Chemogenomics Library 2 (Multiplex)” (2022)

System: Fibroblast
Experiment: Multiplex assay against human fibroblast
Type: toxicity, cell-based
Procedure, shortened: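 Four dyes were applied at seeding to live cells: Hoechst33342, BioTracker Green Microtubule Cytoskeleton Dye, MitoTracker Red and Annexin V Alexa Fluor 680. Imaging after compound addition used a CQ1 microscope at 37°C and 5% CO2. CellPathfinder machine-learning gating then sorted cells into Hoechst high-intensity objects or normal cells, normal cells into healthy, pyknosed or fragmented nuclei, and pyknosed cells into mitotic or apoptotic, with tubulin, mitochondrial-mass and membrane-permeability phenotypes given as per cents of healthy-nucleus cells.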

[1] = 12 h, 1 µM, compound concentration 1 uM, replicate 1
[2] = 12 h, 1 µM, compound concentration 1 uM, replicate 2
[3] = 12 h, 10 µM, compound concentration 10 uM, replicate 1
[4] = 12 h, 10 µM, compound concentration 10 uM, replicate 2
[5] = 24 h, 1 µM, compound concentration 1 uM, replicate 1
[6] = 24 h, 1 µM, compound concentration 1 uM, replicate 2
[7] = 24 h, 10 µM, compound concentration 10 uM, replicate 1
[8] = 24 h, 10 µM, compound concentration 10 uM, replicate 2
[9] = 48 h, 1 µM, compound concentration 1 uM, replicate 1
[10] = 48 h, 1 µM, compound concentration 1 uM, replicate 2
[11] = 48 h, 10 µM, compound concentration 10 uM, replicate 1
[12] = 48 h, 10 µM, compound concentration 10 uM, replicate 2

O=C(CCCc1ccccc1)Nc1nc2ccccc2c(=O)s1
Population Apoptotic (%) [1]: 58% | Population Fragmented Nuclei (%) [1]: 9% | Population Healthy Nuclei (%) [1]: 66% | Population Hoechst High Intensity Objects (%) [1]: 2% | Population Membrane Permeable-Phenotype (%) [1]: 0% | Population Mitochondria Different-Phenotype (%) [1]: 4% | Population Mitotic Cells (%) [1]: 41% | Population Normal (%) [1]: 97% | Population Pyknosed Nuclei (%) [1]: 23% | Population Tubulin-Different-Phenotype (%) [1]: 34% | Total Cell Count [1]: 127 | Population Apoptotic (%) [2]: 34% | Population Fragmented Nuclei (%) [2]: 19% | Population Healthy Nuclei (%) [2]: 49% | Population Hoechst High Intensity Objects (%) [2]: 3% | Population Membrane Permeable-Phenotype (%) [2]: 9% | Population Mitochondria Different-Phenotype (%) [2]: 7% | Population Mitotic Cells (%) [2]: 65% | Population Normal (%) [2]: 96% | Population Pyknosed Nuclei (%) [2]: 31% | Population Tubulin-Different-Phenotype (%) [2]: 35% | Total Cell Count [2]: 135 | Population Apoptotic (%) [3]: 51% | Population Fragmented Nuclei (%) [3]: 21% | Population Healthy Nuclei (%) [3]: 58% | Population Hoechst High Intensity Objects (%) [3]: 2% | Population Membrane Permeable-Phenotype (%) [3]: 1% | Population Mitochondria Different-Phenotype (%) [3]: 4% | Population Mitotic Cells (%) [3]: 48% | Population Normal (%) [3]: 97% | Population Pyknosed Nuclei (%) [3]: 20% | Population Tubulin-Different-Phenotype (%) [3]: 28% | Total Cell Count [3]: 147 | Population Apoptotic (%) [4]: 31% | Population Fragmented Nuclei (%) [4]: 26% | Population Healthy Nuclei (%) [4]: 38% | Population Hoechst High Intensity Objects (%) [4]: 12% | Population Membrane Permeable-Phenotype (%) [4]: 13% | Population Mitochondria Different-Phenotype (%) [4]: 17% | Population Mitotic Cells (%) [4]: 68% | Population Normal (%) [4]: 87% | Population Pyknosed Nuclei (%) [4]: 35% | Population Tubulin-Different-Phenotype (%) [4]: 48% | Total Cell Count [4]: 133 | Population Apoptotic (%) [5]: 50% | Population Fragmented Nuclei (%) [5]: 13% | Population Healthy Nuclei (%) [5]: 68% | Population Hoechst High Intensity Objects (%) [5]: 2% | Population Membrane Permeable-Phenotype (%) [5]: 0% | Population Mitochondria Different-Phenotype (%) [5]: 5% | Population Mitotic Cells (%) [5]: 50% | Population Normal (%) [5]: 97% | Population Pyknosed Nuclei (%) [5]: 18% | Population Tubulin-Different-Phenotype (%) [5]: 20% | Total Cell Count [5]: 147 | Population Apoptotic (%) [6]: 42% | Population Fragmented Nuclei (%) [6]: 21% | Population Healthy Nuclei (%) [6]: 51% | Population Hoechst High Intensity Objects (%) [6]: 5% | Population Membrane Permeable-Phenotype (%) [6]: 4% | Population Mitochondria Different-Phenotype (%) [6]: 4% | Population Mitotic Cells (%) [6]: 57% | Population Normal (%) [6]: 94% | Population Pyknosed Nuclei (%) [6]: 26% | Population Tubulin-Different-Phenotype (%) [6]: 35% | Total Cell Count [6]: 131 | Population Apoptotic (%) [7]: 46% | Population Fragmented Nuclei (%) [7]: 19% | Population Healthy Nuclei (%) [7]: 60% | Population Hoechst High Intensity Objects (%) [7]: 5% | Population Membrane Permeable-Phenotype (%) [7]: 0% | Population Mitochondria Different-Phenotype (%) [7]: 3% | Population Mitotic Cells (%) [7]: 53% | Population Normal (%) [7]: 94% | Population Pyknosed Nuclei (%) [7]: 20% | Population Tubulin-Different-Phenotype (%) [7]: 15% | Total Cell Count [7]: 135 | Population Apoptotic (%) [8]: 53% | Population Fragmented Nuclei (%) [8]: 34% | Population Healthy Nuclei (%) [8]: 39% | Population Membrane Permeable-Phenotype (%) [8]: 18% | Population Mitochondria Different-Phenotype (%) [8]: 14% | Population Mitotic Cells (%) [8]: 46% | Population Pyknosed Nuclei (%) [8]: 25% | Population Tubulin-Different-Phenotype (%) [8]: 62% | Total Cell Count [8]: 134 | Population Apoptotic (%) [9]: 59% | Population Fragmented Nuclei (%) [9]: 13% | Population Healthy Nuclei (%) [9]: 66% | Population Hoechst High Intensity Objects (%) [9]: 5% | Population Membrane Permeable-Phenotype (%) [9]: 1% | Population Mitochondria Different-Phenotype (%) [9]: 1% | Population Mitotic Cells (%) [9]: 40% | Population Normal (%) [9]: 94% | Population Pyknosed Nuclei (%) [9]: 19% | Population Tubulin-Different-Phenotype (%) [9]: 32% | Total Cell Count [9]: 146 | Population Apoptotic (%) [10]: 42% | Population Fragmented Nuclei (%) [10]: 26% | Population Healthy Nuclei (%) [10]: 58% | Population Hoechst High Intensity Objects (%) [10]: 2% | Population Membrane Permeable-Phenotype (%) [10]: 4% | Population Mitochondria Different-Phenotype (%) [10]: 6% | Population Mitotic Cells (%) [10]: 57% | Population Normal (%) [10]: 97% | Population Pyknosed Nuclei (%) [10]: 15% | Population Tubulin-Different-Phenotype (%) [10]: 50% | Total Cell Count [10]: 127 | Population Apoptotic (%) [11]: 58% | Population Fragmented Nuclei (%) [11]: 19% | Population Healthy Nuclei (%) [11]: 58% | Population Hoechst High Intensity Objects (%) [11]: 2% | Population Membrane Permeable-Phenotype (%) [11]: 1% | Population Mitochondria Different-Phenotype (%) [11]: 2% | Population Mitotic Cells (%) [11]: 41% | Population Normal (%) [11]: 97% | Population Pyknosed Nuclei (%) [11]: 22% | Population Tubulin-Different-Phenotype (%) [11]: 26% | Total Cell Count [11]: 143 | Population Apoptotic (%) [12]: 77% | Population Fragmented Nuclei (%) [12]: 40% | Population Healthy Nuclei (%) [12]: 43% | Population Hoechst High Intensity Objects (%) [12]: 5% | Population Membrane Permeable-Phenotype (%) [12]: 10% | Population Mitochondria Different-Phenotype (%) [12]: 14% | Population Mitotic Cells (%) [12]: 22% | Population Normal (%) [12]: 94% | Population Pyknosed Nuclei (%) [12]: 16% | Population Tubulin-Different-Phenotype (%) [12]: 73% | Total Cell Count [12]: 119
